Measured values of several laboratories.
Lines come from different studies, so protocols differ.
Organism: Plasmodium falciparum
Effect on: parasite growth

For `CCn1cc(-c2nc(C)no2)c(=O)c2cc(F)c(N3CCC(c4ccccc4)CC3)cc21`, the EC50 was 30 nM (3D7; 72 h, blood stage).
For `CN1CCN(S(=O)(=O)c2cccc(-c3ccc4c(Nc5ccc(OCc6cccc(F)c6)c(Cl)c5)ccnc4c3)c2)CC1`, the EC50 was 10 nM (D6; drug-resistant strain, blood stage).
The EC50 of `COc1cc(C(=O)N(C)C)ccc1-c1cc2nccc(-c3ccc4ccncc4c3)c2o1` is reported as 997 nM (3D7; 72 h, blood stage).
With `CCn1cc(-c2cccnc2)c(=O)c2cc(F)c(N3CCC(C)CC3)cc21` the EC50 was greater than 10000 nM (3D7; 72 h, blood stage).
`CC/N=C(\c1ccc(OC)c(OC)c1)N1CCCc2cc(C3=NNC(=O)SC3C)ccc21` (centres unmarked) has an EC50 of 1790 nM (3D7; 72 h, blood stage).
The EC50 of `C[C@H]1[C@@H](O)O[C@@H]2O[C@@]3(C)CC[C@H]4[C@H](C)CC[C@@H]1[C@@]24OO3` is reported as 11.5 nM (NF54; 48 h, gametocyte).
The EC50 of `CCn1cc(C(=O)N2CCN(C)CC2)c(=O)c2cc(F)c(N3CCC(C)CC3)cc21` is reported as greater than 10000 nM (3D7; 72 h, blood stage).
With `Cc1nnc(Nc2ccnc3cc(-c4ccc(S(=O)(=O)N5CCN(C)CC5)cc4)ccc23)nc1C` the EC50 was 160 nM (D6; drug-resistant strain, blood stage).
`CCn1cc(-c2nc(C)no2)c(=O)c2cc(F)c(N3CCC(C(C)C)CC3)cc21` has an EC50 of 41 nM (3D7; 72 h, blood stage).
For `COc1ccc(Nc2ccnc3cc(-c4cnc(N5CCN(C)CC5)nc4)ccc23)cc1Cl`, the EC50 was 35 nM (D6; drug-resistant strain, blood stage).
`COc1ccc(CNc2nc(-c3ccc(C(=O)O)nc3)nc3sc4c(c23)CCCC4)cc1Cl` has an EC50 of 1590 nM (3D7; 72 h, blood stage).
`CN1CCN(S(=O)(=O)c2ccc(-c3ccc4c(Nc5cccc(Cl)c5)ccnc4c3)cc2)CC1` has an EC50 of 200 nM (D6; drug-resistant strain, blood stage).
For `CCn1cc(-c2nc(C)no2)c(=O)c2cc(F)c(N3CCCC(C)C3)cc21` (centres unmarked), the EC50 was 114 nM (3D7; 72 h, blood stage).
`Cc1cc(Nc2ccnc3cc(-c4ccc(S(=O)(=O)N5CCN(C)CC5)cc4)ccc23)sn1` gave an EC50 of 110 nM (D6; drug-resistant strain, blood stage).
`Cn1cc(-c2cnc3[nH]cc(-c4cn(Cc5cccc(F)c5F)nn4)c3c2)cn1` gave an EC50 of 599 nM (3D7; 72 h, blood stage).
The EC50 of `CN1CCN(c2ncc(-c3ccc4c(Nc5ccc(OCc6cccc(F)c6)c(Cl)c5)ccnc4c3)cn2)CC1` is reported as 26 nM (D6; drug-resistant strain, blood stage).
The EC50 of `CCn1cc(-c2nc(C)no2)c(=O)c2cc(F)c(N3CCN(C)CC3)cc21` is reported as 4570 nM (3D7; 72 h, blood stage).
With `COc1cc(OC)c(CCNC(=O)c2cn3cc(-c4cc(OCC(=O)O)ccc4OC)nc3s2)c(OC)c1` the EC50 was 2230 nM (3D7; 72 h, blood stage).
With `CN1CCC(c2cc(-c3ccncc3)c(-c3ccc(F)cc3)[nH]2)CC1` the EC50 was 90 nM (SYBR Green; A10, 3D7; 72 h, blood stage).
`CCCNCC(O)COc1ccccc1C(=O)CCc1ccccc1` (centres unmarked) has an EC50 of 920 nM (SYBR Green; K1; drug-resistant strain, blood stage).
